From ChEMBL document CHEMBL4342503, “Diazabicyclooctane Functionalization for Inhibition of β-Lactamases from Enterobacteria” (2020)
Activity calls are given as the source filed them. The rule behind the calls is not given here.

Legend:
Enterobacter cloacae [1] = assay: Inhibition of Enterobacter cloacae CTX-M-15 expressed in Escherichia coli BL21 DE3 assessed as K2/Ki ratio using nitrocefin as substrate by spectrophotometry
Method in brief: (§1)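 His-tagged enzymes expressed in E. coli BL21(DE3) (IPTG 0.5 mM, 16°C, 18 h), purified by Ni-NTA and size exclusion in 25 mM Tris-HCl pH 7.5, 300 mM NaCl. Carbamoylation k2/Ki from progress curves, reporter nitrocefin 100 μM, 20°C, 100 mM MES pH 6.4; inhibitor up to 100 μM; ≥6 curves, ≥2 independent experiments.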

Escherichia coli [2] = assay: Antibacterial activity against Escherichia coli Top10 harboring TEM1 assessed as cefamandole MIC by CLSI protocol based method (reference value: 2048 ug/ml); type: functional
[3] = Inhibition of KPC-2 (unknown origin) expressed in Escherichia coli BL21 DE3 assessed as K2/Ki ratio using nitrocefin as substrate by spectrophotometry; method in brief: as §1
Escherichia coli [4] = assay: Antibacterial activity against Escherichia coli Top10 without harboring OXA-48 assessed as ertapenem MIC by CLSI protocol based method (reference value: < 0.03 ug/ml); type: functional
Escherichia coli [5] = assay: Antibacterial activity against Escherichia coli Top10 harboring CTX-M-15 assessed as amoxicillin MIC by CLSI protocol based method (reference value: 2048 ug/ml); type: functional
Escherichia coli [6] = assay: Antibacterial activity against Escherichia coli Top10 harboring AmpC assessed as cefotaxime MIC by CLSI protocol based method (reference value: 256 ug/ml); type: functional
Escherichia coli [7] = assay: Antibacterial activity against Escherichia coli Top10 harboring OXA-48 assessed as ertapenem MIC by CLSI protocol based method (reference value: 8 ug/ml); type: functional
Escherichia coli [8] = assay: Antibacterial activity against Escherichia coli Top10 without harboring CTX-M-15 assessed as amoxicillin MIC by CLSI protocol based method (reference value: 8 ug/ml); type: functional
Escherichia coli [9] = assay: Antibacterial activity against Escherichia coli Top10 harboring KPC-2 assessed as aztreonam MIC by CLSI protocol based method (reference value: 2048 ug/ml); type: functional
[10] = Inhibition of TEM1 (unknown origin) expressed in Escherichia coli BL21 DE3 assessed as K2/Ki ratio using nitrocefin as substrate by spectrophotometry; method in brief: as §1
Escherichia coli [11] = assay: Antibacterial activity against Escherichia coli Top10 without harboring AmpC assessed as cefotaxime MIC by CLSI protocol based method (reference value: 0.125 ug/ml); type: functional
Enterobacter cloacae [12] = assay: Inhibition of Enterobacter cloacae AmpC expressed in Escherichia coli BL21 DE3 assessed as K2/Ki ratio using nitrocefin as substrate by spectrophotometry; method in brief: as §1
Escherichia coli [13] = assay: Antibacterial activity against Escherichia coli Top10 without harboring KPC-2 assessed as aztreonam MIC by CLSI protocol based method (reference value: 0.5 ug/ml); type: functional
Escherichia coli [14] = assay: Antibacterial activity against Escherichia coli Top10 assessed as cefamandole MIC by CLSI protocol based method (reference value: 2 ug/ml); type: functional
Method in brief: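 Broth microdilution in cation-adjusted Mueller-Hinton broth following CLSI. Strain carries a β-lactamase gene cloned in pTRC-99k (kanamycin marker); preculture in BHI with IPTG (500 μM) and kanamycin (50 μg/ml); IPTG (500 μM) also in plates to induce enzyme. β-Lactam MIC read with or without inhibitor at fixed 15 μM (4 μg/ml for avibactam; clavulanate 4 μg/ml). Median of five biological repeats from two independent experiments.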

[15] = Inhibition of OXA-48 expressed in Escherichia coli BL21 DE3 assessed as K2/Ki ratio using CENTA as substrate by spectrophotometry
Method in brief: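 OXA-48 expressed in E. coli BL21(DE3) (IPTG 0.5 mM, 16°C, 18 h), purified by Ni-NTA and size exclusion. Carbamoylation k2/Ki by spectrophotometric progress curves with CENTA 100 μM as reporter, 20°C, 100 mM MES pH 6.4; inhibitor up to 100 μM; ≥6 curves from ≥2 independent experiments.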

SMILES	Ratio (Enterobacter cloacae [1])	MIC (Escherichia coli [2])	Ratio [3]	MIC (Escherichia coli [4])	MIC (Escherichia coli [5])	MIC (Escherichia coli [6])	MIC (Escherichia coli [7])	MIC (Escherichia coli [8])	MIC (Escherichia coli [9])	Ratio [10]	MIC (Escherichia coli [11])	Ratio (Enterobacter cloacae [12])	MIC (Escherichia coli [13])	MIC (Escherichia coli [14])	Ratio [15]
O=C1N2C[C@@H](CC[C@H]2Cn2cc(CN3CCOCC3)nn2)N1OS(=O)(=O)[O-].[Na+]	100 M⁻¹ s⁻¹	8 µg/mL	190 M⁻¹ s⁻¹	< 0.03 µg/mL	64 µg/mL	128 µg/mL	8 µg/mL	8 µg/mL	32 µg/mL	1200 M⁻¹ s⁻¹	0.125 µg/mL	31 M⁻¹ s⁻¹	0.25 µg/mL	2 µg/mL	inactive
O=C1N2C[C@@H](CC[C@H]2Cn2nccn2)N1OS(=O)(=O)[O-].[Na+]	120 M⁻¹ s⁻¹	16 µg/mL	350 M⁻¹ s⁻¹	< 0.03 µg/mL	512 µg/mL	32 µg/mL	8 µg/mL	4 µg/mL	512 µg/mL	2600 M⁻¹ s⁻¹	0.125 µg/mL	200 M⁻¹ s⁻¹	0.5 µg/mL	2 µg/mL	150 M⁻¹ s⁻¹
O=C(NC1CCNCC1)[C@@H]1CC[C@@H]2CN1C(=O)N2OS(=O)(=O)[O-].[Na+]	960 M⁻¹ s⁻¹	4 µg/mL	10000 M⁻¹ s⁻¹	< 0.03 µg/mL	16 µg/mL	0.25 µg/mL	8 µg/mL	2 µg/mL	0.5 µg/mL	43000 M⁻¹ s⁻¹	0.125 µg/mL	15000 M⁻¹ s⁻¹	0.25 µg/mL	2 µg/mL	inactive
O=C(O)C(F)(F)F.O=C1N2C[C@@H](CC[C@H]2Cn2cc(C3CCNCC3)nn2)N1OS(=O)(=O)O	350 M⁻¹ s⁻¹	4 µg/mL	340 M⁻¹ s⁻¹	< 0.03 µg/mL	64 µg/mL	128 µg/mL	8 µg/mL	4 µg/mL	32 µg/mL	3600 M⁻¹ s⁻¹	0.125 µg/mL	26 M⁻¹ s⁻¹	0.25 µg/mL	2 µg/mL	inactive
CN(C)Cc1cn(C[C@@H]2CC[C@@H]3CN2C(=O)N3OS(=O)(=O)[O-])nn1.[Na+]	29 M⁻¹ s⁻¹	32 µg/mL	120 M⁻¹ s⁻¹	< 0.03 µg/mL	256 µg/mL	64 µg/mL	8 µg/mL	4 µg/mL	64 µg/mL	780 M⁻¹ s⁻¹	0.125 µg/mL	20 M⁻¹ s⁻¹	0.5 µg/mL	2 µg/mL	inactive
NCCC(=O)Nc1ccc(-c2cn(C[C@@H]3CC[C@@H]4CN3C(=O)N4OS(=O)(=O)O)nn2)cc1.O=C(O)C(F)(F)F	150 M⁻¹ s⁻¹	32 µg/mL	180 M⁻¹ s⁻¹	< 0.03 µg/mL	128 µg/mL	64 µg/mL	4 µg/mL	4 µg/mL	64 µg/mL	940 M⁻¹ s⁻¹	0.25 µg/mL	28 M⁻¹ s⁻¹	0.25 µg/mL	2 µg/mL	inactive
O=C([O-])[C@H]1/C(=C/CO)O[C@@H]2CC(=O)N21.[Na+] [CLAVULANIC ACID (SODIUM)]	–	2 µg/mL	–	< 0.03 µg/mL	2 µg/mL	128 µg/mL	8 µg/mL	8 µg/mL	512 µg/mL	–	0.0625 µg/mL	–	0.5 µg/mL	2 µg/mL	–
COCc1cn(C[C@@H]2CC[C@@H]3CN2C(=O)N3OS(=O)(=O)[O-])nn1.[Na+]	120 M⁻¹ s⁻¹	16 µg/mL	18 M⁻¹ s⁻¹	< 0.03 µg/mL	256 µg/mL	128 µg/mL	16 µg/mL	8 µg/mL	512 µg/mL	830 M⁻¹ s⁻¹	0.125 µg/mL	15 M⁻¹ s⁻¹	0.5 µg/mL	2 µg/mL	inactive
CC(C)(C)OC(=O)NCc1cn(C[C@@H]2CC[C@@H]3CN2C(=O)N3OS(=O)(=O)[O-])nn1.[Na+]	130 M⁻¹ s⁻¹	128 µg/mL	540 M⁻¹ s⁻¹	< 0.03 µg/mL	1020 µg/mL	128 µg/mL	16 µg/mL	8 µg/mL	512 µg/mL	2800 M⁻¹ s⁻¹	0.125 µg/mL	51 M⁻¹ s⁻¹	0.25 µg/mL	2 µg/mL	210 M⁻¹ s⁻¹
NCc1cn(C[C@@H]2CC[C@@H]3CN2C(=O)N3OS(=O)(=O)O)nn1.O=C(O)C(F)(F)F	88 M⁻¹ s⁻¹	4 µg/mL	120 M⁻¹ s⁻¹	< 0.03 µg/mL	128 µg/mL	128 µg/mL	8 µg/mL	4 µg/mL	32 µg/mL	3100 M⁻¹ s⁻¹	0.125 µg/mL	16 M⁻¹ s⁻¹	0.25 µg/mL	4 µg/mL	inactive
C[Si](C)(C)c1cn(C[C@@H]2CC[C@@H]3CN2C(=O)N3OS(=O)(=O)[O-])nn1.[Na+]	400 M⁻¹ s⁻¹	64 µg/mL	97 M⁻¹ s⁻¹	< 0.03 µg/mL	1020 µg/mL	64 µg/mL	16 µg/mL	8 µg/mL	512 µg/mL	370 M⁻¹ s⁻¹	0.125 µg/mL	24 M⁻¹ s⁻¹	0.5 µg/mL	2 µg/mL	inactive
O=C(O)CCc1cn(C[C@@H]2CC[C@@H]3CN2C(=O)N3OS(=O)(=O)[O-])nn1.[Na+]	110 M⁻¹ s⁻¹	32 µg/mL	70 M⁻¹ s⁻¹	< 0.03 µg/mL	–	64 µg/mL	8 µg/mL	2 µg/mL	256 µg/mL	720 M⁻¹ s⁻¹	0.25 µg/mL	99 M⁻¹ s⁻¹	0.25 µg/mL	2 µg/mL	inactive
